Reference: ChEMBL document CHEMBL4000256, “Light-Regulated NO Release as a Novel Strategy To Overcome Doxorubicin Multidrug Resistance” (ACS Med Chem Lett, 2017)
Active and inactive are the calls of the source. The calls are words filed in the database; no cut-off is given here.

What was measured:
Homo sapiens = organism: Homo sapiens; assay: Inhibition of ABC transporter in 7 mW/cm'2 irradiated human M14 cells assessed as increase in nitrite release at 5 uM measured after 20 mins by Griess reagent based spectrophotometric method
Outline: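 M14 melanoma cells held 20 min at room temperature in PBS, either in the dark or under 400 nm light (7 mW/cm2), with 5 μM compound alone or alongside 5 μM doxorubicin. Nitrite in the supernatant measured by Griess assay, in triplicate, n = 3.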

M14 = assay: Dark toxicity in human M14 cells assessed as increase in nitrite levels at 5 uM measured after 20 mins by Griess reagent based spectrophotometric method; assay type: cell-based; conditions: m14, 20 min
[1] = biological target: Multidrug resistance-associated protein 1 (Homo sapiens, UniProt P33527); assay: Inhibition of MRP1 in 7 mW/cm'2 irradiated human M14 cells assessed as nitration of tyrosine in MRP1 at 5 uM measured after 20 mins by immunoblotting
Outline: (§1)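 M14 melanoma cells held 20 min at room temperature in PBS under 400 nm light (7 mW/cm2) with 5 μM compound, alone or with equimolar doxorubicin. Nitrated ABC transporters (Pgp, MRP1, MRP4, BCRP) detected by immunoblot.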

[2] = biological target: T1, ATP-binding cassette sub-family C member 4 (Homo sapiens, UniProt O15439); assay: Inhibition of MRP4 in 7 mW/cm'2 irradiated human M14 cells assessed as nitration of tyrosine in MRP4 at 5 uM measured after 20 mins by immunoblotting; outline: as §1
T1 sequence (O15439 whole entry): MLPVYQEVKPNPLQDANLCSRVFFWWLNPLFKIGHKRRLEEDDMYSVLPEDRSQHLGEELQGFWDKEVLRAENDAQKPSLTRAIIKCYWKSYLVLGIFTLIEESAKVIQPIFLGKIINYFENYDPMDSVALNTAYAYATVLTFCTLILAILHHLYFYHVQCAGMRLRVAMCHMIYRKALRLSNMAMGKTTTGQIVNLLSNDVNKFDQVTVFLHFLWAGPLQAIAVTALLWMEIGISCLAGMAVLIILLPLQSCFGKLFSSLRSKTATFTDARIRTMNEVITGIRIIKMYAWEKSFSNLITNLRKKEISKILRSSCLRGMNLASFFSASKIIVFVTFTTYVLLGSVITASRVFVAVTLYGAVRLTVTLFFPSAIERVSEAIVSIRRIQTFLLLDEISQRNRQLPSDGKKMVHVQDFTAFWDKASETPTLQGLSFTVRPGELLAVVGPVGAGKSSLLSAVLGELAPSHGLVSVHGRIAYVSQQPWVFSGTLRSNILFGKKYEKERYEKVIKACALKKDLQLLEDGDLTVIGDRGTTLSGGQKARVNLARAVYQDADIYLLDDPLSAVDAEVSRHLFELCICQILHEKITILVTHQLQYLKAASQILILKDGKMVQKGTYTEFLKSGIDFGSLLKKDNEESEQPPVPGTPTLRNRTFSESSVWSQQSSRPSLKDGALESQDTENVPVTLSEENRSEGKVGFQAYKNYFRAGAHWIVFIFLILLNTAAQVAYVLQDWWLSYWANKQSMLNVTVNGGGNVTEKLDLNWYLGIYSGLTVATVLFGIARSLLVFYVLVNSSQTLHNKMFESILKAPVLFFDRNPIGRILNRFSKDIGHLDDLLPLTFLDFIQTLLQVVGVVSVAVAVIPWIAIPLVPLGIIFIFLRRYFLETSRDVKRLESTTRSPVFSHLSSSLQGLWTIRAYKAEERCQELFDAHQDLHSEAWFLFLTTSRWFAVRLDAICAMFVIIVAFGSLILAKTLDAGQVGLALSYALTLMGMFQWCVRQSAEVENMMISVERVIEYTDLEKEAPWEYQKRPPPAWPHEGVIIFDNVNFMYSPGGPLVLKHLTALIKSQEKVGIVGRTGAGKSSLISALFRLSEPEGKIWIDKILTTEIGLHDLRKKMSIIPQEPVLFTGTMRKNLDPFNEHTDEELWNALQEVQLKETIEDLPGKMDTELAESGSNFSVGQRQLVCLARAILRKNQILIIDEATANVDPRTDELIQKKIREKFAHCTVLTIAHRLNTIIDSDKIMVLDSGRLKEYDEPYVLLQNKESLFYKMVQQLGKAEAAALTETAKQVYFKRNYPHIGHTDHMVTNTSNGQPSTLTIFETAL

[3] = biological target: T2, Broad substrate specificity ATP-binding cassette transporter ABCG2 (Homo sapiens, UniProt Q9UNQ0); assay: Inhibition of BCRP in 7 mW/cm'2 irradiated human M14 cells assessed as nitration of tyrosine in BCRP at 5 uM measured after 20 mins by immunoblotting; outline: as §1
T2 sequence (Q9UNQ0 whole entry): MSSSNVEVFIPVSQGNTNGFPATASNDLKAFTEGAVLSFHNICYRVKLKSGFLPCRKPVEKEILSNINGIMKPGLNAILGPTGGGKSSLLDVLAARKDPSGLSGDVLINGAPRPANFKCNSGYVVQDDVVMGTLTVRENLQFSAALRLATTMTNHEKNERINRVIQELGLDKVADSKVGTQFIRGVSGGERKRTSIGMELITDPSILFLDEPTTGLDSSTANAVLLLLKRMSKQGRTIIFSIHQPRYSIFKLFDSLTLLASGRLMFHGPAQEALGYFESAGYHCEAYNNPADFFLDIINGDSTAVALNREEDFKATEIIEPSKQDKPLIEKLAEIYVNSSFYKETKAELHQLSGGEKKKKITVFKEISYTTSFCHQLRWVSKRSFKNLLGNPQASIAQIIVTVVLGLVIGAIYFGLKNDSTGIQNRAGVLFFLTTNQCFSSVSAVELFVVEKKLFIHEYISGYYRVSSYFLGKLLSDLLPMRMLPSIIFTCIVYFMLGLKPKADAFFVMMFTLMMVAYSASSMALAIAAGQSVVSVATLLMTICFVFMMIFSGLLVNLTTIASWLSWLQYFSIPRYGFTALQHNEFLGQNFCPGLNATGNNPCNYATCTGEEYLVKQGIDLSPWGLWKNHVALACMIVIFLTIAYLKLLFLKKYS

[4] = biological target: T1, ATP-binding cassette sub-family C member 4; assay: Inhibition of MRP4 in 7 mW/cm'2 irradiated human M14 cells assessed as reduction in MRP4 ATPase activity at 5 uM measured after 20 mins by spectrophotometric method
Outline: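 M14 melanoma cells held 20 min at room temperature in PBS under 400 nm light (7 mW/cm2) with 5 μM compound, alone or with equimolar doxorubicin. Transporter ATPase activity then measured; n = 3.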

Fibroblast = assay: Cytotoxicity against 7 mW/cm'2 irradiated human fibroblasts at 5 uM measured after 20 mins by spectrophotometric method; assay type: cell-based
Outline: (§2)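 Human fibroblasts or rat H9c2 cardiomyocytes kept 20 min at room temperature in PBS, either in the dark or irradiated at λexc 400 nm, 7 mW/cm2, with or without 5 μM test agent. Cytotoxicity measured in triplicate; means ± SD, n = 3.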

H9c2 [5] = assay: Cytotoxicity against 7 mW/cm'2 irradiated rat H9c2 cells at 5 uM measured after 20 mins by spectrophotometric method; assay type: cell-based; conditions: h9c2, 20 min; outline: as §2
H9c2 [6] = assay: Dark toxicity against rat H9c2 cells at 5 uM measured after 20 mins by spectrophotometric method; assay type: cell-based; conditions: h9c2, 20 min; outline: as §2

Sequence of Multidrug resistance-associated protein 1 (P33527 whole entry): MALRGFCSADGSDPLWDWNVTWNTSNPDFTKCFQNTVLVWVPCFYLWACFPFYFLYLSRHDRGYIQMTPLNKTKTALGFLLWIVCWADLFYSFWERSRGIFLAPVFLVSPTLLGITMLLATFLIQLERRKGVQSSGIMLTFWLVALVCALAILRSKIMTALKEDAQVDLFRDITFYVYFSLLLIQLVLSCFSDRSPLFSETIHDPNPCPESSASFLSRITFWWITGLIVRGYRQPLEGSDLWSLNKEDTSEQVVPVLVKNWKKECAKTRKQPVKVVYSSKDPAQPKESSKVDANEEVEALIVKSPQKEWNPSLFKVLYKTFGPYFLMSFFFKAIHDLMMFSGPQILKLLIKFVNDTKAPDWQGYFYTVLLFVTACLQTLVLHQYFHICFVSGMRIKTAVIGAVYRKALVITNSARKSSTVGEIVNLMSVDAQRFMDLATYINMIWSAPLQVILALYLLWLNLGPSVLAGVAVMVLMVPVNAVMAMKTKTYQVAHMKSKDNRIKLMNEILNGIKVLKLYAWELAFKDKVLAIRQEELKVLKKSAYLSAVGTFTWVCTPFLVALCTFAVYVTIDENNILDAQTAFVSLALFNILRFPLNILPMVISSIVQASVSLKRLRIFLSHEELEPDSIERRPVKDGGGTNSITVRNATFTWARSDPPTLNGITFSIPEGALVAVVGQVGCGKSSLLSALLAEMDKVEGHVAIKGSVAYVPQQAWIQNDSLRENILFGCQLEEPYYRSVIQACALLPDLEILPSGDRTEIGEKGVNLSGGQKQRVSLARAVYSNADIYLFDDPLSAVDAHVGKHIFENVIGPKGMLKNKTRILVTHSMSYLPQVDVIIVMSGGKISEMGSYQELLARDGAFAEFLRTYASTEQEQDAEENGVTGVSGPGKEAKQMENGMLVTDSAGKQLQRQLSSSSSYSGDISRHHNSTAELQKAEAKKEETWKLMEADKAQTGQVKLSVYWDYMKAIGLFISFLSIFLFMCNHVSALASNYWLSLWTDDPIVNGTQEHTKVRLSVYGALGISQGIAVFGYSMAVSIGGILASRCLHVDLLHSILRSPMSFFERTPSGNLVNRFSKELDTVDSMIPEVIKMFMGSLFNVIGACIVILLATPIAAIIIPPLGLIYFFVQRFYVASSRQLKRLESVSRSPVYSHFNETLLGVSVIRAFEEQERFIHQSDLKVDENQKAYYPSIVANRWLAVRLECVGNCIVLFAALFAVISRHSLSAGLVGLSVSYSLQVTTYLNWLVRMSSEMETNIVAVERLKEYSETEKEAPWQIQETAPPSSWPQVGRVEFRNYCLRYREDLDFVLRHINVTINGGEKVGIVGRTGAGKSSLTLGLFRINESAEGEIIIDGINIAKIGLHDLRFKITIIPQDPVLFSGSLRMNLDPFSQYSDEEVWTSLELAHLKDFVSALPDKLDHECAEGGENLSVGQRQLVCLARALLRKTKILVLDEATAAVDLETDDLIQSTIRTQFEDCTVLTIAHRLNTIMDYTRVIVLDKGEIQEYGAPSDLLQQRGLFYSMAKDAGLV

| SMILES | inhibition (Homo sapiens) | Activity (M14) | inhibition (INH) [1] | inhibition (INH) [2] | inhibition (INH) [3] | inhibition (INH) [4] | Activity (Fibroblast) | Activity (H9c2 [5]) | Activity (H9c2 [6]) |
| --- | --- | --- | --- | --- | --- | --- | --- | --- | --- |
| COc1cccc2c1C(=O)c1c(O)c3c(c(O)c1C2=O)C[C@@](O)(C(=O)COC(=O)c1ccc(C(=O)NCCCNc2ccc([N+](=O)[O-])c(C(F)(F)F)c2)cc1)C[C@@H]3O[C@H]1C[C@H](N)[C@H](O)[C@H](C)O1.Cl | Active | Non-Toxic | Active | Active | Active | Active | Non-Toxic | Non-Toxic | Non-Toxic |
| NCCCNc1ccc([N+](=O)[O-])c(C(F)(F)F)c1 | Active | Non-Toxic | Active | Active | Active | Active | Non-Toxic | Non-Toxic | Non-Toxic |
